This note sets out measurements from ChEMBL document CHEMBL1147981, “Small molecule activators of SIRT1 as therapeutics for the treatment of type 2 diabetes” (Nature, 2007).

Active and inactive are the calls of the source. The rule behind the calls is not given here.

For test [1], the target named is T1, NAD-dependent protein deacetylase sirtuin-1 (Homo sapiens) (UniProt Q96EB6).
T1 sequence (whole entry): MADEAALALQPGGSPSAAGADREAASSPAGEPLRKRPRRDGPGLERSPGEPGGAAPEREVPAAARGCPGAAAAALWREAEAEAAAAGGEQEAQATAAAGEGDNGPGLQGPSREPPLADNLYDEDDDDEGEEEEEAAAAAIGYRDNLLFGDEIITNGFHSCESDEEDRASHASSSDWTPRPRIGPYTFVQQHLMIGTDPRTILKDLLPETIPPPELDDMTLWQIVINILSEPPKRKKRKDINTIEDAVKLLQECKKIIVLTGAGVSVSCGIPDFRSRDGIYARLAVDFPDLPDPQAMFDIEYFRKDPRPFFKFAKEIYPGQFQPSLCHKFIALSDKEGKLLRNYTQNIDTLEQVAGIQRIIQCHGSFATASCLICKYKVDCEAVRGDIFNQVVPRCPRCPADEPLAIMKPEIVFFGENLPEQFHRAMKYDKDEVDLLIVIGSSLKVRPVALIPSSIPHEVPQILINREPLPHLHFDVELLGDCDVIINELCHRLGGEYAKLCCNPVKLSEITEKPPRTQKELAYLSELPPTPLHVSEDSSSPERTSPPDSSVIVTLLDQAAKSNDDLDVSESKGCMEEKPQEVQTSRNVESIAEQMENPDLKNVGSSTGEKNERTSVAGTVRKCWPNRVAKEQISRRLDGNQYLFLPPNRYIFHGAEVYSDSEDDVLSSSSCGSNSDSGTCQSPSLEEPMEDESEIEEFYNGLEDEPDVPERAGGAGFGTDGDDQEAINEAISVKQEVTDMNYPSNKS
The test can be described thus: Activation of human SIRT1 assessed as decrease in Km of enzyme for acetylated peptide substrate by mass spectrometry assay.

In test [2] the target is T1, NAD-dependent protein deacetylase sirtuin-1 (Homo sapiens). The test can be described thus: (§1) Activation of human SIRT1 expressed in Escherichia coli BL21 by mass spectrometry assay.
In test [3] the target is T2, NAD-dependent protein deacetylase sirtuin-1 (Homo sapiens, UniProt Q96EB6).
T2 sequence (Q96EB6 whole entry): T1 sequence (whole entry)
The test is described as §1.

For test [4], the target named is T3, NAD-dependent protein deacetylase sirtuin-2 (Homo sapiens, UniProt Q8IXJ6).
T3 sequence (Q8IXJ6 whole entry): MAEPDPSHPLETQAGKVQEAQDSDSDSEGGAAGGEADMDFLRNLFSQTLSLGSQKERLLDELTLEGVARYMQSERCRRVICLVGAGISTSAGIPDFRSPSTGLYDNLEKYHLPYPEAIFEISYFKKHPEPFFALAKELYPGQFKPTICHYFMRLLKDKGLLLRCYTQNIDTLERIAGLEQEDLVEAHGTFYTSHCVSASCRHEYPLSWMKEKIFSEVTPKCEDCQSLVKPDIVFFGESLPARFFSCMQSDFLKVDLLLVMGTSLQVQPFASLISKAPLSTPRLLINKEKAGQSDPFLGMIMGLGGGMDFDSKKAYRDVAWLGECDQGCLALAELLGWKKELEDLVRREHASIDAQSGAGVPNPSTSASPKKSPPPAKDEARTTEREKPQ
In words: Activation of SIRT2 by mass spectrometry assay.

For test [5], the target named is T4, NAD-dependent protein deacetylase sirtuin-3, mitochondrial (Homo sapiens, UniProt Q9NTG7).
T4 sequence (Q9NTG7 whole entry): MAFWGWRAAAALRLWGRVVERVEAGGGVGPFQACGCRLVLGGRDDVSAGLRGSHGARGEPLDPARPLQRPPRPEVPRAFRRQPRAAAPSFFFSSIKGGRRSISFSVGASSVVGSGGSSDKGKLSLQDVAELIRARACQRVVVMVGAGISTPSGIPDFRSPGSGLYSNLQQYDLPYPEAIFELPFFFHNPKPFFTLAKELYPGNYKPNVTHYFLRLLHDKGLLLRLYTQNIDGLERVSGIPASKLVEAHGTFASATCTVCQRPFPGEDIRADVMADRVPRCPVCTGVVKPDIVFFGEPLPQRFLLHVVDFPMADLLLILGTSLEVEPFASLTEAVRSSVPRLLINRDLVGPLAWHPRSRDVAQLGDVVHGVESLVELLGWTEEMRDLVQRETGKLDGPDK
In words: Activation of SIRT3 by mass spectrometry assay.

Test [6] addresses T1, NAD-dependent protein deacetylase sirtuin-1 (Homo sapiens). In words: Activation of SIRT1 in human U2OS cells assessed as decrease in deacetylation level at 10 uM. The class given is cell-based. In a few lines: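 U-2 OS cells seeded 1.5 × 10⁴/well; compounds in DMSO added after 24 h, then doxorubicin 1 μg/ml final to induce p53. Fixed, permeabilized, immunostained for Ac-Lys382-p53 and beta-tubulin, infrared scan; background-corrected acetyl signal normalized to tubulin, then to vehicle as % acetylated p53. Replicate plates co-treated with a SIRT1-specific inhibitor.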

Test [7] concerns the target T2, NAD-dependent protein deacetylase sirtuin-1. In words: Binding affinity to human SIRT1 by isothermal titration calorimetry. (In general: Isothermal titration calorimetry measures the heat released or taken up as one component is titrated into another.)
Test [8] concerns Mus musculus. In words: Reduction of glucose levels in DIO C57BL/6 mouse model at 5 mg/kg, po during insulin tolerance test. The class given is functional, organism-based. Details: dose 5 mg/kg. A digest of the protocol: (§2)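 Male C57BL/6 mice, started at nine weeks, fed 60%-fat diet until mean weight ~40 g; 6-10 per group; once-daily oral gavage in 2% HPMC + 0.2% DOSS. Fed glucose at 2, 4, 6, 8, 10 weeks; IPGTT after 5 weeks; ITT after 10 weeks. One-way ANOVA with Dunnett's test vs control, p<0.05.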

Test [9] concerns Mus musculus. The test can be described thus: Reduction of fasting blood glucose in DIO C57BL/6 mouse model at 5 mg/kg, po assessed as glucose level by glucose tolerance test. Format: functional. In a few lines:
as §2

As for `COc1cc(C(=O)Nc2ccccc2-c2cn3c(CN4CCNCC4)csc3n2)cc(OC)c1OC`, the result in test [1] and in [6] was Active. Moreover, the Activity in test [2] was 447%. For the same molecule, the EC50 (commonly the concentration that produces a half-maximal response) in [3] is 2.9 µM; in [4], > 300 µM; in [5], > 300 µM. For the same molecule, the Kd (as a rule, a measure of binding affinity in units of concentration) in test [7] was 16.2 µM.

Take `CN(CCOc1ccc(CC2SC(=O)NC2=O)cc1)c1ccccn1` (centres undefined) [ROSIGLITAZONE]: the result with Mus musculus [8] was Active. The Activity in the test on Mus musculus [9] was 496 mg/h/dL.
